The subject of one assay is NCM460. Briefly: Cytotoxicity against human NCM460 cells assessed as reduction in cell growth after 72 hrs by MTT assay. Type of assay: cell-based. To be noted: NCM460, 72 h.
Another assay deals with HCT-116. Briefly: Cytotoxicity against human HCT116 cells assessed as reduction in cell growth after 72 hrs by MTT assay. Type of assay: cell-based. To be noted: HCT-116, 72 h.
In a further assay the test system is SW480. Briefly: Cytotoxicity against human SW480 cells assessed as reduction in cell growth after 72 hrs by MTT assay. The class given is cell-based. To be noted: SW480, 72 h.
Assay [1] relates to Chorioallantoic membrane. As to the kind of experiment: Antiangiogenic activity in Leghorn chicken fertilized egg chorioallantoic membrane measured after 48 hrs by CAM assay. To be noted: Gallus gallus. Type of assay: functional, tissue-based. Summed up: (§1)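 Fertile Leghorn eggs incubated at 37.8°C, 40% humidity; window opened on day 7; compound, sunitinib or 0.9% NaCl mixed with DMSO applied on filter paper onto CAM; 48 h incubation, methanol fixation, photography; nascent vessels counted.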

For assay [2], the system named is HUVEC. Briefly: Antiangiogenic activity against HUVEC assessed as inhibition of cell proliferation measured […] by MTT assay. To be noted: Homo sapiens, 0.5 h. Type of assay: functional, cell-based.
Assay [3] relates to HUVEC. Briefly: Antiangiogenic activity against VEGF-induced HUVEC assessed as inhibition of cell proliferation preincubated for 30 mins followed by VEGF addition measured after 24 hrs by MTT assay. The class given is functional, cell-based. To be noted: Homo sapiens. Summed up:
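HUVECs seeded 24 h, starved 16 h in M200 with 2% FBS, pretreated 30 min with compound at 0.1, 1, 10, 20 or 40 μM, then stimulated with VEGF (25 ng/mL) for 24 h; viability read by MTT; IC50 determined.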

In another assay the test system is Mus musculus. As to the kind of experiment: Antiangiogenic activity in Matrigel plug angiogenic Balb/c mouse model assessed as impaired vascularization by measuring loss of red colour in VEGF-supplemented matrigel at 20 to 60 mg/kg, sc measured after 15 days. Type of assay: functional, organism-based. Summed up:
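Balb/c nude mice (6–8 weeks), three groups, injected subcutaneously with 400 μL Matrigel alone or with VEGF (250 ng/mL) and/or compound; after 15 days plugs removed, weighed and photographed.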

Assay [4] deals with Chorioallantoic membrane. As to the kind of experiment: Antiangiogenic activity in Leghorn chicken fertilized egg chorioallantoic membrane at 10 nM/egg measured after 48 hrs by CAM assay. Type of assay: functional, tissue-based. To be noted: Gallus gallus. The method in brief:
as §1

Calls of active or inactive are those of the source. No cut-off for these calls is given here. A value given as a limit tells only on which side of the number the result lay.

As to `O=C(Nc1ccc(Cl)cc1)c1cccc(/C=C2\CC(=O)N(Cc3ccccc3)C2=O)c1`, the half-inhibitory concentration (IC50) with NCM460, in the assay on HCT-116 and in the assay with SW480 was above 100 µM throughout.

For `CCN(CC)CCNC(=O)c1c(C)[nH]c(/C=C2\C(=O)Nc3ccc(F)cc32)c1C` [SUNITINIB], the result with Chorioallantoic membrane [1] was Active. Also, the IC50 in the assay with HUVEC [2] was 6.46 µM; in the assay on HUVEC [3], 3.63 µM.

As for `CSc1cccc(NC(=O)c2cccc(/C=C3\CC(=O)N(c4ccccc4)C3=O)c2)c1`, the concentration for half-maximal inhibition (IC50) in the assay on NCM460 is above 100 µM; in the assay with HCT-116 it was 65.2 µM; in the assay with SW480, 74.3 µM.

Take `COc1ccc(NC(=O)c2cccc(CC3CC(=O)N(c4ccc(C)cc4)C3=O)c2)cc1` (stereo not given): the concentration for half-maximal inhibition (IC50) with NCM460, with HCT-116 and with SW480 was above 100 µM throughout. Moreover, in the assay with Mus musculus, the result was Active.

`O=C(NCc1ccccc1)c1cccc(/C=C2\CC(=O)N(c3ccccc3)C2=O)c1`: the IC50 with NCM460, in the assay with HCT-116 and with SW480 was above 100 µM throughout. The result in the assay with Chorioallantoic membrane [4] was Active.

Take `Cc1cccc(NC(=O)c2cccc(/C=C3\CC(=O)N(c4ccccc4)C3=O)c2)c1`: the IC50 in the assay on NCM460, in the assay on HCT-116 and in the assay on SW480 was above 100 µM throughout.

As for `Cc1ccc(NC(=O)c2cccc(/C=C3\CC(=O)N(c4ccccc4)C3=O)c2)cc1`, the half-inhibitory concentration (IC50) in the assay with NCM460, with HCT-116 and in the assay on SW480 was above 100 µM each time.

With `CCCCN1C(=O)C/C(=C\c2cccc(C(=O)Nc3cccc(CC)c3)c2)C1=O`, the results for the IC50 with NCM460, in the assay on HCT-116 and in the assay with SW480 were above 100 µM, 75.3 µM and 83.2 µM, respectively.

With `CCOc1ccc(NC(=O)c2cccc(/C=C3\CC(=O)N(Cc4ccccc4)C3=O)c2)cc1`, the results for the IC50 in the assay with NCM460, in the assay with HCT-116 and in the assay with SW480 were above 100 µM, 41.7 µM and 73.2 µM, respectively.

Turning to `Cc1ccc(NC(=O)c2cccc(/C=C3\CC(=O)N(c4ccccc4)C3=O)c2)cc1C`, the IC50 with NCM460, with HCT-116 and with SW480 was above 100 µM throughout.

Turning to `COc1ccc(NC(=O)c2cccc(/C=C3\CC(=O)N(c4ccccc4)C3=O)c2)c(C)c1`, the IC50 in the assay with NCM460, in the assay on HCT-116 and in the assay with SW480 was above 100 µM throughout.

For `CCc1ccc(NC(=O)c2cccc(/C=C3\CC(=O)N(c4ccccc4)C3=O)c2)cc1`, the IC50 in the assay with NCM460, in the assay on HCT-116 and with SW480 was above 100 µM throughout.

For `O=C(Nc1ccc(OC(F)F)cc1)c1cccc(/C=C2\CC(=O)N(c3ccccc3)C2=O)c1`, the IC50 with NCM460, in the assay with HCT-116 and in the assay with SW480 was above 100 µM in each case.

As to `CCOc1ccc(NC(=O)c2cccc(/C=C3\CC(=O)N(c4ccccc4)C3=O)c2)cc1`, the IC50 in the assay on NCM460 is above 100 µM; in the assay on HCT-116, 84.8 µM; in the assay on SW480 it was 91.5 µM.

Turning to `O=C(Nc1ccc(F)cc1)c1cccc(/C=C2\CC(=O)N(c3ccccc3)C2=O)c1`, the half-maximal inhibitory concentration (IC50) in the assay with NCM460, with HCT-116 and in the assay with SW480 was above 100 µM throughout.

Regarding `CCCCCN1C(=O)C/C(=C\c2cccc(C(=O)Nc3ccc(OC)cc3)c2)C1=O`, the concentration for half-maximal inhibition (IC50) with NCM460, with HCT-116 and in the assay on SW480 was above 100 µM in each case.

As for `O=C(c1cccc(/C=C2\CC(=O)N(c3ccccc3)C2=O)c1)N1CCCC1`, the IC50 with NCM460, in the assay on HCT-116 and with SW480 was above 100 µM throughout. Besides, in the assay on Chorioallantoic membrane [4], the outcome was Active.

Turning to `COc1cc(NC(=O)c2cccc(/C=C3\CC(=O)N(c4ccccc4)C3=O)c2)cc(OC)c1OC`, the IC50 in the assay with NCM460, in the assay with HCT-116 and in the assay with SW480 was above 100 µM each time.

Regarding `O=C(c1cccc(/C=C2\CC(=O)N(c3ccccc3)C2=O)c1)N1CCOCC1`, the half-inhibitory concentration (IC50) in the assay on NCM460, with HCT-116 and with SW480 was above 100 µM each time. Besides, in the assay with Chorioallantoic membrane [4], the outcome was Active.

As for `O=C(Nc1ccccc1)c1cccc(/C=C2\CC(=O)N(c3ccccc3)C2=O)c1`, the half-inhibitory concentration (IC50) in the assay with NCM460, in the assay with HCT-116 and in the assay on SW480 was above 100 µM in each case.

For `O=C(Nc1ccc(Cl)cc1)c1cccc(/C=C2\CC(=O)N(c3ccccc3)C2=O)c1`, the IC50 in the assay on NCM460, in the assay on HCT-116 and in the assay on SW480 was above 100 µM each time. Also, the outcome in the assay on Chorioallantoic membrane [4] was Active.

In the case of `CCc1cccc(NC(=O)c2cccc(/C=C3\CC(=O)N(c4ccccc4)C3=O)c2)c1`, the figures for the half-inhibitory concentration (IC50) with NCM460, in the assay on HCT-116 and with SW480 were above 100 µM, 81.2 µM and 88.6 µM, respectively.

Turning to `O=C(NC1CCCCC1)c1cccc(/C=C2\CC(=O)N(c3ccccc3)C2=O)c1`, the IC50 in the assay on NCM460, with HCT-116 and in the assay on SW480 was above 100 µM in each case. In addition, the outcome in the assay with Chorioallantoic membrane [4] was Active.

For the compound `Cc1ccc(N2C(=O)C/C(=C\c3cccc(C(=O)Nc4cccc(F)c4)c3)C2=O)cc1`, the results for the IC50 in the assay with NCM460, in the assay on HCT-116 and with SW480 were above 100 µM, above 100 µM and 96.9 µM, respectively.

Take `CCCCNC(=O)c1cccc(/C=C2\CC(=O)N(Cc3ccccc3)C2=O)c1`: the IC50 in the assay with NCM460 is above 100 µM; in the assay on HCT-116 it was 95 µM; in the assay on SW480, above 100 µM.

On to `COc1ccc(OC)c(NC(=O)c2cccc(/C=C3\CC(=O)N(c4ccccc4)C3=O)c2)c1`, for which the 50% inhibitory concentration (IC50) with NCM460, in the assay with HCT-116 and in the assay on SW480 was above 100 µM in each case.

`COc1ccc(NC(=O)c2cccc(/C=C3\CC(=O)N(c4ccccc4)C3=O)c2)cc1`: the concentration for half-maximal inhibition (IC50) with NCM460, with HCT-116 and in the assay on SW480 was above 100 µM each time. Also, the outcome in the assay with Chorioallantoic membrane [4] was Active.

Take `CCc1cccc(NC(=O)c2cccc(/C=C3\CC(=O)N(c4ccc(C)cc4)C3=O)c2)c1`: the values for the IC50 in the assay on NCM460, in the assay on HCT-116 and in the assay on SW480 were above 100 µM, 41.5 µM and 65.3 µM, respectively.

As to `O=C(Nc1cccc(F)c1)c1cccc(/C=C2\CC(=O)N(c3ccccc3)C2=O)c1`, the half-maximal inhibitory concentration (IC50) in the assay on NCM460, in the assay with HCT-116 and in the assay with SW480 was above 100 µM in each case.

For the compound `Cc1ccc(N2C(=O)C/C(=C\c3cccc(C(=O)Nc4ccc(Cl)cc4)c3)C2=O)cc1`, the IC50 with NCM460, with HCT-116 and in the assay on SW480 was above 100 µM in each case.

As for `CCc1cccc(NC(=O)c2cccc(/C=C3\CC(=O)N(Cc4ccccc4)C3=O)c2)c1`, the IC50 with NCM460 is above 100 µM; in the assay with HCT-116, 80.6 µM; in the assay with SW480, 91.5 µM.

The record behind these values is ChEMBL document CHEMBL4396917, “Synthesis and biological evaluation of novel benzylidene-succinimide derivatives as noncytotoxic antiangiogenic inhibitors with anticolorectal cancer activity in vivo” (Eur J Med Chem, 2019).
